Experiments:
HL-60 [1] = experiment: Antiproliferative activity against human HL60 cells assessed as inhibition of [3H]thymidine incorporation after 4 days by liquid scintillation counter; type: functional, cell-based
Method in brief: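 HL-60 cells in log phase diluted to 10^5 cells/mL, preincubated 18 h, then exposed to samples in DMSO (final 0.1% v/v; DMSO-only controls) for 4 days. Cells then pulsed with [3H]thymidine (0.5 μCi/mL, 65 Ci/mmol) for 18 h at 37 °C, 5% CO2, harvested onto glass fiber filters, scintillation counted; incorporation per 10^6 cells as % of DMSO control. IC50 from 5–7 concentrations in duplicate.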

HL-60 [2] = experiment: Induction of cell differentiation in human HL60 cells assessed as superoxide anion production after 4 days by NBT reduction assay; type: functional, cell-based; details: HL-60, 96 h
Method in brief: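 Cells diluted to 10^5/mL and recovered overnight were exposed 4 days to samples (0.1% v/v DMSO final). Cell suspension (10^6 cells) was mixed 1:1 with NBT 2 mg/mL plus TPA 1 μg/mL in PBS and held 1 h at 37 °C. Formazan-positive cells were counted microscopically among >200 cells. EC50 from 5–7 concentrations in duplicate; 1α,25-dihydroxyvitamin D3 served as reference.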

HL-60 [3] = experiment: Cytotoxicity against human HL60 cells assessed as loss of membrane integrity after 4 days by trypan blue exclusion assay; type: functional, cell-based; details: HL-60, 96 h
Method in brief: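 After 18 h recovery at 10^5 cells/mL, HL-60 cells were treated 4 days with samples (final DMSO 0.1% v/v). Cells were mixed 1:4 with trypan blue (0.2% w/v in PBS), held at least 5 min at room temperature and counted by hemocytometer. Viability was taken from duplicate samples; IC50 from 5–7 concentrations in duplicate.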

HL-60 [4] = experiment: Selectivity index, ratio of cytotoxic IC50 to antiproliferative IC50 for human HL60 cells; type: functional
Method in brief: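 Index = cytotoxic IC50 (trypan blue, 4-day HL-60 exposure) divided by antiproliferative IC50 ([3H]thymidine incorporation), each from dose–response with at least five points.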

CC1=CC(=O)[C@@H](O)[C@]2(C)[C@H]3[C@]4(O)OC[C@]35[C@H]([C@@H](C)[C@H]4O)[C@@H](OC(=O)C(=O)O[C@H]3C(=O)O[C@@H]4C[C@H]6C(C)=CC(=O)[C@@H](O)[C@]6(C)[C@H]6[C@]7(O)OC[C@]64[C@@H]3[C@@H](C)[C@H]7O)C(=O)O[C@@H]5C[C@@H]12.O=C(O)C(=O)O
IC50 (HL-60 [1]): 500 nM | EC50 (HL-60 [2]): > 1500 nM | IC50 (HL-60 [3]): 1800 nM | Ratio IC50 (HL-60 [4]): 3.6

CC1=CC(=O)[C@@H](O)[C@]2(C)[C@H]3[C@]4(O)OC[C@]35[C@H]([C@@H](C)[C@H]4O)[C@@H](OC(=O)CC(C)(C)OP(=O)(O)O)C(=O)O[C@@H]5C[C@@H]12
IC50 (HL-60 [1]): 700 nM | EC50 (HL-60 [2]): 3000 nM | IC50 (HL-60 [3]): 4400 nM | Ratio IC50 (HL-60 [4]): 6.5

CC1=CC(=O)[C@@H](O)[C@]2(C)[C@H]3[C@]4(O)OC[C@]35[C@H]([C@@H](C)[C@H]4O)[C@@H](OC(=O)CC(O)(C(C)C)C(C)C)C(=O)O[C@@H]5C[C@@H]12
IC50 (HL-60 [1]): 9 nM | EC50 (HL-60 [2]): 9 nM | IC50 (HL-60 [3]): 9 nM | Ratio IC50 (HL-60 [4]): 1

CC1=CC(=O)[C@@H](O)[C@]2(C)[C@H]3[C@]4(O)OC[C@]35[C@H]([C@@H](C)[C@H]4O)[C@@H](OC(=O)CC(O)(CC(C)C)CC(C)C)C(=O)O[C@@H]5C[C@@H]12
IC50 (HL-60 [1]): 40 nM | EC50 (HL-60 [2]): > 50 nM | IC50 (HL-60 [3]): 40 nM | Ratio IC50 (HL-60 [4]): 1

CC1=CC(=O)[C@@H](O)[C@]2(C)[C@H]3[C@]4(O)OC[C@]35[C@H]([C@@H](C)[C@H]4O)[C@@H](OC(=O)CC(C)C)C(=O)O[C@@H]5C[C@@H]12
IC50 (HL-60 [1]): 1000 nM | EC50 (HL-60 [2]): > 2000 nM | IC50 (HL-60 [3]): 1500 nM | Ratio IC50 (HL-60 [4]): 1.5

CC1=CC(=O)[C@@H](O)[C@]2(C)[C@H]3[C@]4(O)OC[C@]35[C@H]([C@@H](C)[C@H]4O)[C@@H](OC(=O)C3(CO)CC3)C(=O)O[C@@H]5C[C@@H]12
IC50 (HL-60 [1]): 1000 nM | EC50 (HL-60 [2]): 2000 nM | IC50 (HL-60 [3]): 2800 nM | Ratio IC50 (HL-60 [4]): 2.9

CC1=CC(=O)[C@@H](O)[C@]2(C)[C@H]3[C@]4(O)OC[C@]35[C@H]([C@@H](C)[C@H]4O)[C@@H](OC(=O)[C@@H](C)CO)C(=O)O[C@@H]5C[C@@H]12
IC50 (HL-60 [1]): 600 nM | EC50 (HL-60 [2]): 1900 nM | IC50 (HL-60 [3]): 2500 nM | Ratio IC50 (HL-60 [4]): 4.3

CC1=CC(=O)[C@@H](O)[C@]2(C)[C@H]3[C@]4(O)OC[C@]35[C@H]([C@@H](C)[C@H]4O)[C@@H](OC(=O)C(C)(C)C(=O)O)C(=O)O[C@@H]5C[C@@H]12
IC50 (HL-60 [1]): 3200 nM | EC50 (HL-60 [2]): > 7000 nM | IC50 (HL-60 [3]): > 7000 nM | Ratio IC50 (HL-60 [4]): >2.2

CC1=CC(=O)[C@@H](O)[C@]2(C)[C@H]3[C@]4(O)OC[C@]35[C@H]([C@@H](C)[C@H]4O)[C@@H](OC(=O)CN(C)C)C(=O)O[C@@H]5C[C@@H]12
IC50 (HL-60 [1]): 500 nM | EC50 (HL-60 [2]): 500 nM | IC50 (HL-60 [3]): 800 nM | Ratio IC50 (HL-60 [4]): 1.6

CC1=CC(=O)[C@@H](O)[C@]2(C)[C@H]3[C@]4(O)OC[C@]35[C@H]([C@@H](C)[C@H]4O)[C@@H](OC(=O)C(C)(C)CO)C(=O)O[C@@H]5C[C@@H]12
IC50 (HL-60 [1]): 200 nM | EC50 (HL-60 [2]): 500 nM | IC50 (HL-60 [3]): 600 nM | Ratio IC50 (HL-60 [4]): 3.1

CC1=CC(=O)[C@@H](O)[C@]2(C)[C@H]3[C@]4(O)OC[C@]35[C@H]([C@@H](C)[C@H]4O)[C@@H](OC(=O)C=C(C3CC3)C3CC3)C(=O)O[C@@H]5C[C@@H]12
IC50 (HL-60 [1]): 200 nM | EC50 (HL-60 [2]): 600 nM | IC50 (HL-60 [3]): 750 nM | Ratio IC50 (HL-60 [4]): 3.9

CC[C@@](O)(CC(=O)O[C@H]1C(=O)O[C@@H]2C[C@H]3C(C)=CC(=O)[C@@H](O)[C@]3(C)[C@H]3[C@]4(O)OC[C@]32[C@@H]1[C@@H](C)[C@H]4O)C(C)C
IC50 (HL-60 [1]): 11 nM | EC50 (HL-60 [2]): 17 nM | IC50 (HL-60 [3]): 13 nM | Ratio IC50 (HL-60 [4]): 1.2

CC1=CC(=O)[C@@H](O)[C@]2(C)[C@H]3[C@]4(O)OC[C@]35[C@H]([C@@H](C)[C@H]4O)[C@@H](OC(=O)CC3(O)CCCC3)C(=O)O[C@@H]5C[C@@H]12
IC50 (HL-60 [1]): 190 nM | EC50 (HL-60 [2]): 130 nM | IC50 (HL-60 [3]): 380 nM | Ratio IC50 (HL-60 [4]): 2.1

CC1=CC(=O)[C@@H](O)[C@]2(C)[C@H]3[C@]4(O)OC[C@]35[C@H]([C@@H](C)[C@H]4O)[C@@H](OC(=O)C=C(C(C)C)C(C)C)C(=O)O[C@@H]5C[C@@H]12
IC50 (HL-60 [1]): 70 nM | EC50 (HL-60 [2]): 90 nM | IC50 (HL-60 [3]): 130 nM | Ratio IC50 (HL-60 [4]): 1.9

CC1=CC(=O)[C@@H](O)[C@]2(C)[C@H]3[C@]4(O)OC[C@]35[C@H]([C@@H](C)[C@H]4O)[C@@H](OC(=O)C[C@]3(O)CC(C)CCC3C(C)C)C(=O)O[C@@H]5C[C@@H]12 (stereo not given in full)
IC50 (HL-60 [1]): 400 nM | EC50 (HL-60 [2]): 300 nM | IC50 (HL-60 [3]): 900 nM | Ratio IC50 (HL-60 [4]): 2.3

CC1=CC(=O)[C@@H](O)[C@]2(C)[C@H]3[C@]4(O)OC[C@]35[C@H]([C@@H](C)[C@H]4O)[C@@H](OC(=O)CC3(O)C(C)(C)CCC3(C)C)C(=O)O[C@@H]5C[C@@H]12
IC50 (HL-60 [1]): 40 nM | EC50 (HL-60 [2]): 25 nM | IC50 (HL-60 [3]): 50 nM | Ratio IC50 (HL-60 [4]): 1.3

CC1=CC(=O)[C@@H](O)[C@]2(C)[C@H]3[C@]4(O)OC[C@]35[C@H]([C@@H](C)[C@H]4O)[C@@H](OC(=O)[C@H](C)CO)C(=O)O[C@@H]5C[C@@H]12
IC50 (HL-60 [1]): 1500 nM | EC50 (HL-60 [2]): > 6000 nM | IC50 (HL-60 [3]): 6200 nM | Ratio IC50 (HL-60 [4]): 4.2

CC[C@](C)(O)C(=O)O[C@H]1C(=O)O[C@@H]2C[C@H]3C(C)=CC(=O)[C@@H](O)[C@]3(C)[C@H]3C4(O)OC[C@]32[C@@H]1[C@@H](C)[C@H]4O (single isomer, unassigned) [GLAUCARUBINONE]
IC50 (HL-60 [1]): 500 nM | EC50 (HL-60 [2]): 1800 nM | IC50 (HL-60 [3]): 1000 nM | Ratio IC50 (HL-60 [4]): 2.1

CC1=CC(=O)[C@@H](O)[C@]2(C)[C@H]3[C@]4(O)OC[C@]35[C@H]([C@@H](C)[C@H]4O)[C@@H](O)C(=O)O[C@@H]5C[C@@H]12 [GLAUCARUBOLONE]
IC50 (HL-60 [1]): 400 nM | EC50 (HL-60 [2]): 1300 nM | IC50 (HL-60 [3]): 1300 nM | Ratio IC50 (HL-60 [4]): 3.3

CC(=O)O[C@H]1C(=O)O[C@@H]2C[C@H]3C(C)=CC(=O)[C@@H](O)[C@]3(C)[C@H]3[C@]4(O)OC[C@]32[C@@H]1[C@@H](C)[C@H]4O [HOLACANTHONE]
IC50 (HL-60 [1]): 200 nM | EC50 (HL-60 [2]): 200 nM | IC50 (HL-60 [3]): 500 nM | Ratio IC50 (HL-60 [4]): 2.5

CC[C@](C)(OC(C)=O)C(=O)O[C@H]1C(=O)O[C@@H]2C[C@H]3C(C)=CC(=O)[C@@H](O)[C@]3(C)[C@H]3[C@@H](O)[C@H](O)[C@@]4(C)OC[C@]32[C@@H]14 [QUASSIMARIN]
IC50 (HL-60 [1]): 60 nM | EC50 (HL-60 [2]): 90 nM | IC50 (HL-60 [3]): 130 nM | Ratio IC50 (HL-60 [4]): 2.2

CC[C@@H](C)C(=O)O[C@H]1C(=O)O[C@@H]2C[C@H]3C(C)=CC(=O)[C@@H](O)[C@]3(C)[C@H]3[C@@H](O)[C@H](O)[C@]4(C)OC[C@]32[C@@H]14 [SIMALIKALACTONE D]
IC50 (HL-60 [1]): > 200 nM | EC50 (HL-60 [2]): > 200 nM | IC50 (HL-60 [3]): 200 nM

CC1=CC(=O)[C@@H](O)[C@]2(C)[C@H]3[C@]4(O)OC[C@]35[C@H]([C@@H](C)[C@H]4O)[C@@H](OC(=O)CC(C)(C)O)C(=O)O[C@@H]5C[C@@H]12 [SOULARUBINONE]
IC50 (HL-60 [1]): 100 nM | EC50 (HL-60 [2]): 200 nM | IC50 (HL-60 [3]): 400 nM | Ratio IC50 (HL-60 [4]): 4.2

CC1=CC(=O)[C@@H](O)[C@]2(C)[C@H]3[C@@H](O)[C@H](O)[C@@]4(C)OC[C@@]35[C@@H](C[C@@H]12)OC(=O)[C@H](O)[C@@H]45 [YADANZIOLIDE C]
IC50 (HL-60 [1]): 1500 nM | EC50 (HL-60 [2]): 10000 nM | IC50 (HL-60 [3]): > 10000 nM | Ratio IC50 (HL-60 [4]): >6.7
